Test results as given in ChEMBL document CHEMBL3797067, “Part 3: Notch-sparing γ-secretase inhibitors: SAR studies of 2-substituted aminopyridopyrimidinones” (Bioorg Med Chem Lett, 2016).
Calls of active or inactive are those of the source. The calls are words filed in the database; no cut-off is given here.

Key:
[1] = target: T1, Gamma-secretase (Homo sapiens) (UniProt Q96BI3+Q9NZ42+Q8WW43+P49768+Q92542+P49810); test: Inhibition of human gamma-secretase assessed as inhibition of notch1 processing at 100 uM using N100Flag as substrate by western blot analysis; type: protein-complex assay
[2] = target: T1, Gamma-secretase (Homo sapiens); test: Inhibition of human gamma-secretase assessed as inhibition of amyloid beta 40 production using recombinant APP C100FLAG as substrate at 100 uM after 4 hrs by ELISA relative to control; type: protein-complex assay
In short: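 Purified human γ-secretase complex incubated with recombinant C100 FLAG substrate in 0.2% CHAPSO/HEPES, pH 7.5. Compound added from DMSO stock to a final 100 μM with 1% final DMSO. Reaction run 4 h at 37°C and stopped with 0.5% SDS. Aβ40 quantified by specific ELISA and expressed as percent inhibition versus DMSO control.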

[3] = target: T1, Gamma-secretase (Homo sapiens); test: Inhibition of gamma-secretase (unknown origin) assessed as inhibition of amyloid beta 42 production at 100 uM by cell-based assay
[4] = target: Gamma-secretase; test: Inhibition of gamma-secretase (unknown origin) assessed as inhibition of amyloid beta 42 production by cell-based assay; set-up: species or system Homo sapiens
[5] = Metabolic stability of the compound in human liver microsomes assessed as parent compound remaining after 60 mins; type: ADME; conditions: read-out: Stability
[6] = Metabolic stability of the compound in rat liver microsomes assessed as parent compound remaining after 60 mins; type: ADME; conditions: read-out: Stability
[7] = Protein binding in human plasma; type: ADME, cell-free; conditions: read-out: PPB (converted)
[8] = Lipophilicity, logD of the compound; type: physicochemical; conditions: octanol/water
[9] = Permeability of the compound from apical to basolateral side; type: ADME; conditions: not told; read-out: permeability

| inhibition [1] | inhibition [2] [%] | Structure (SMILES) | further results |
| --- | --- | --- | --- |
| inactive | 59 | Cn1c(=O)c(-c2c(Cl)cccc2Cl)cc2cnc(NCc3ccccn3)nc21 | – |
| – | 26 | Cn1c(=O)c(-c2c(Cl)cccc2Cl)cc2cnc(Nc3ccccc3)nc21 | – |
| inactive | 0 | CN1CCN(c2ncc3cc(-c4c(Cl)cccc4Cl)c(=O)n(C)c3n2)CC1 | inhibition [3]: 7% |
| Active | 14 | Cn1c(=O)c(-c2ccccc2)cc2cnc(N3CCN(c4ccc(F)cc4)CC3)nc21 | – |
| – | 0 | Cn1c(=O)c(-c2ccc(Cl)cc2)cc2cnc(N3CCN(c4ccc(F)cc4)CC3)nc21 | – |
| inactive | 50 | CC(C)N(Cc1ccc(Cl)c(Cl)c1)c1ncc2cc(-c3c(Cl)cccc3Cl)c(=O)n(C)c2n1 | – |
| inactive | 47 | CSc1ccc(Nc2ncc3cc(-c4c(Cl)cccc4Cl)c(=O)n(C)c3n2)cc1 | IC50 [4]: 26 µM |
| – | 0 | Cn1c(=O)c(-c2c(Cl)cccc2Cl)cc2cnc(N3CCN(c4ccccn4)CC3)nc21 | – |
| – | 12 | Cn1c(=O)c(-c2c(Cl)cccc2Cl)cc2cnc(Nc3ccc(C(F)(F)F)cc3)nc21 | – |
| inactive | 68 | Cn1c(=O)c(-c2c(Cl)cccc2Cl)cc2cnc(N3CCN(c4ccc(F)cc4)CC3)nc21 | remaining at 1 h [5]: 74%; remaining at 1 h [6]: 72%; IC50 [4]: 2.7 µM; fraction unbound [7]: 0.011; logD [8]: > 4; Papp A→B [9]: 0.1 ×10⁻⁶ cm/s |
| – | 2 | Cn1c(=O)c(-c2ccc(C(C)(C)C)cc2)cc2cnc(N3CCN(c4ccc(F)cc4)CC3)nc21 | – |
| inactive | 0 | CC(C)Nc1ncc2cc(-c3c(Cl)cccc3Cl)c(=O)n(C)c2n1 | – |
| inactive | 90 | CC(C)N(Cc1ccccc1)c1ncc2cc(-c3c(Cl)cccc3Cl)c(=O)n(C)c2n1 | remaining at 1 h [5]: 72%; remaining at 1 h [6]: 4%; fraction unbound [7]: 0.057; logD [8]: > 4; Papp A→B [9]: 2.3 ×10⁻⁶ cm/s |
| – | 0 | Cn1c(=O)c(-c2c(Cl)cccc2Cl)cc2cnc(N3CCN(CC4CCCO4)CC3)nc21 (configuration not stated) | – |
| – | 0 | Cn1c(=O)c(-c2c(Cl)cccc2Cl)cc2cnc(NCc3ccccc3)nc21 | – |
| Active | 20 | Cn1c(=O)c(-c2c(F)cccc2F)cc2cnc(N3CCN(c4ccc(F)cc4)CC3)nc21 | – |
| Active | 53 | CCCCCCNc1ncc2cc(-c3c(Cl)cccc3Cl)c(=O)n(C)c2n1 | – |
| Active | 73 | CC(C)N(Cc1cc(F)cc(F)c1)c1ncc2cc(-c3c(Cl)cccc3Cl)c(=O)n(C)c2n1 | – |
| inactive | 48 | CN(CCc1ccccc1)c1ncc2cc(-c3c(Cl)cccc3Cl)c(=O)n(C)c2n1 | – |
| inactive | 47 | COc1ccc(Nc2ncc3cc(-c4c(Cl)cccc4Cl)c(=O)n(C)c3n2)cc1 | – |
| – | 0 | Cn1c(=O)c(-c2c(Cl)cccc2Cl)cc2cnc(N3CCN(c4ncccn4)CC3)nc21 | – |
| inactive | 0 | CSc1cccc(Nc2ncc3cc(-c4c(Cl)cccc4Cl)c(=O)n(C)c3n2)c1 | – |
| – | 0 | Cn1c(=O)ccc2cnc(N3CCN(c4ccc(F)cc4)CC3)nc21 | – |
| – | 0 | Cn1c(=O)c(-c2c(Cl)cccc2Cl)cc2cnc(N3CCN(Oc4cccnc4)CC3)nc21 | inhibition [3]: 0% |
